Data from ChEMBL document CHEMBL3120083, “Discovery of N-[4-[6-tert-butyl-5-methoxy-8-(6-methoxy-2-oxo-1H-pyridin-3-yl)-3-quinolyl]phenyl]methanesulfonamide (RG7109), a potent inhibitor of the hepatitis C virus NS5B polymerase” (J Med Chem, 2014).
≈ marks a conversion by molar mass, not a printed value.

How the values were obtained:
[1] = Inhibition of N-terminal 6xHis-tagged Hepatitis C virus genotype 1b Con1 NS5B polymerase containing 21-amino acid deletion at C-terminus expressed in Escherichia coli using radiolabeled UTP as substrate after 2 hrs by scintillation counting analysis; parameters: species or system Hepatitis C virus (isolate Con1)
How it was run: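 GT-1b Con1 NS5B polymerase (NS5B570n-Con1) activity assay run with RNA template at 3 nM and enzyme at 3 nM. IC50 reported in nM.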

[2] = Thermodynamic solubility of the compound; format: physicochemical; conditions: read-out: Therm_solubility
Hepatitis C virus [3] = test: Antiviral activity against Hepatitis C virus genotype 1a H77 infected in human 2209-23 cells after 72 hrs by luciferase reporter gene assay; format: functional, organism-based, Hepacivirus hominis; conditions: genotype 1a H77, 2209-23, 72 h
Hepatitis C virus [4] = test: Antiviral activity against Hepatitis C virus genotype 1b Con1 infected in human 2209-23 cells after 72 hrs by luciferase reporter gene assay; format: functional, organism-based, Hepacivirus hominis; conditions: isolate Con1, 2209-23, 72 h
How it was run: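 Stable GT-1b Con1 subgenomic replicon cell line expressing a renilla luciferase reporter, used as the readout of inhibition. EC50 from luciferase signal, n 2.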

Hepatitis C virus [5] = test: Ratio of EC50 for Hepatitis C virus genotype 1b Con1 in presence of human serum to EC50 for Hepatitis C virus genotype 1b Con1; format: functional, Hepacivirus hominis, isolate Con1
Hepatitis C virus [6] = test: Antiviral activity against Hepatitis C virus genotype 1b Con1 infected in human 2209-23 cells after 72 hrs by luciferase reporter gene assay in presence of 40% human serum; format: functional, organism-based, Hepacivirus hominis; conditions: isolate Con1, 2209-23, 72 h
[7] = Ratio of EC50 for Hepatitis C virus genotype 1a H77 to EC50 for Hepatitis C virus genotype 1b Con1; format: functional
Hepatitis C virus [8] = test: Ratio of EC50 for Hepatitis C virus genotype 1a H77 in presence of human serum to EC50 for Hepatitis C virus genotype 1a H77; format: functional, Hepacivirus hominis
Hepatitis C virus [9] = test: Antiviral activity against Hepatitis C virus genotype 1a H77 infected in human 2209-23 cells after 72 hrs by luciferase reporter gene assay in presence of 40% human serum; format: functional, organism-based, Hepacivirus hominis; conditions: genotype 1a H77, 2209-23, 72 h

Row | SMILES | EC50 (Hepatitis C virus [3]) [nM] | EC50 (Hepatitis C virus [4]) [nM] | IC50 [1] [nM] | solubility thermodynamic [2] [µg/mL] | further results
1 | COc1c(C(C)(C)C)cc(-c2ccc[nH]c2=O)c2ncc(N3CC[C@H](CNS(C)(=O)=O)C3)cc12 | 7.9 |  | 0.2 | 11 (≈ 22.7 µM) | 
2 | COc1c(C(C)(C)C)cc(N2CCCNC2=O)c2ncc(-c3ccc(NS(C)(=O)=O)cc3)cc12 | 64 | 20 |  |  | 
3 | COc1c(C(C)(C)C)cc(-n2ccc(=O)[nH]c2=O)c2ccc(-c3ccc(NS(C)(=O)=O)cc3)cc12 | 4 | 1 |  |  | 

Continued by falling EC50 (Hepatitis C virus [3]), values first:

Row | EC50 (Hepatitis C virus [3]) [nM] | EC50 (Hepatitis C virus [4]) [nM] | SMILES | IC50 [1] [nM] | solubility thermodynamic [2] [µg/mL] | further results
4 | 341 |  | COc1c(C(C)(C)C)cc(-c2ccc(C)[nH]c2=O)c2ncc(C#CCCNS(C)(=O)=O)cc12 | 5 | < 1 | 
5 | 5.2 | 3.1 | COc1c(C(C)(C)C)cc(-c2ccc[nH]c2=O)c2ncc(-c3ccc(NS(C)(=O)=O)cc3)cc12 |  |  | Ratio EC50 (Hepatitis C virus [5]): 0.8; EC50 (Hepatitis C virus [6]): 11 nM; EC90 (Hepatitis C virus [6]): 47 nM; Ratio EC50 [7]: 1.7; Ratio EC50 (Hepatitis C virus [8]): 0.8; EC50 (Hepatitis C virus [9]): 4 nM; EC90 (Hepatitis C virus [9]): 25 nM
